In ChEMBL document CHEMBL4715843, “NO-releasing STAT3 inhibitors suppress BRAF-mutant melanoma growth” (Eur J Med Chem, 2020) one finds Drug metabolism, inhibition and IC50 data, which are given here for 3 compounds.

A short description of assay [1]: Drug metabolism in pH 7.4 phosphate buffer assessed as nitric oxide release at 100 uM measured after 2 hrs by Griess reagent based colorimetric method. A digest of the protocol: (§1)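 Compound at 100 µM was held at room temperature in pH 7.4 phosphate buffer with 5 mM DTT and 2% DMSO for 2 or 48 h. Griess reagent was added, and after 30 min absorbance was read at 548 nm. NO release (mol NO/mol compound) was derived from a sodium nitrite calibration curve.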

Assay [2] is described as follows: Drug metabolism in pH 7.4 phosphate buffer assessed as nitric oxide release at 100 uM measured after 48 hrs by Griess reagent based colorimetric method. An outline of the steps:
as §1
In general terms: Nitrite, measured by Griess reagent, commonly stands in for NO production.

The target in assay [3] is T1, Signal transducer and activator of transcription 3 (Homo sapiens, UniProt P40763). The experiment in a line: Inhibition of STAT3 phosphorylation at Y705 residue in human SB-590885-resistant 451Lu cells measured after 12 hrs by Western blot analysis. Particulars: dose 10-25 µM. A digest of the protocol:
(§2)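 451 Lu and MEL 1617 pairs, sensitive and resistant; resistant lines maintained in RPMI with 1 µM PLX4720. Treated with 10 and 25 µM for 12 h versus DMSO. Lysates (60 µg protein, 10% SDS-PAGE) immunoblotted for Ser727- and Tyr705-phospho-STAT3, total STAT3, total PAX3, with actin.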

For assay [4], the target named is T1, Signal transducer and activator of transcription 3. As to the kind of experiment: Inhibition of STAT3 phosphorylation at S727 residue in human SB-590885-resistant 451Lu cells measured after 12 hrs by Western blot analysis. Particulars: dose 10-25 µM. A digest of the protocol:
as §2
(In western blotting, separated proteins are transferred to a membrane and probed.)

The target is the same in assay [5]. As to the kind of experiment: Inhibition of STAT3 phosphorylation at Y705 residue in human SB-590885-sensitive 451Lu cells measured after 12 hrs by Western blot analysis. The following applies: dose 10-25 µM. An outline of the steps: as §2
The target is the same in assay [6]. The experiment in a line: Inhibition of STAT3 phosphorylation at S727 residue in human SB-590885-sensitive 451Lu cells measured after 12 hrs by Western blot analysis. The following applies: dose 10-25 µM. An outline of the steps:
as §2

The target is the same in assay [7]. The experiment in a line: Inhibition of STAT3 in human SB-590885-sensitive 451Lu cells assessed as reduction in PAX3 expression measured after 12 hrs by Western blot analysis. The following applies: dose 10-25 µM. An outline of the steps:
as §2

The target is the same in assay [8]. As to the kind of experiment: Inhibition of STAT3 in human SB-590885-resistant 451Lu cells assessed as reduction in PAX3 expression measured after 12 hrs by Western blot analysis. The following applies: dose 10-25 µM. A digest of the protocol: as §2
Assay [9] has the same target. As to the kind of experiment: Inhibition of STAT3 phosphorylation at Y705 residue in human SB-590885-resistant MEL1617 cells at 10 to 25 uM measured after 12 hrs by Western blot analysis. The class given is cell-based. The following applies: dose 10-25 µM. A digest of the protocol:
as §2

Assay [10] has the same target. The experiment in a line: Inhibition of STAT3 phosphorylation at S727 residue in human SB-590885-resistant MEL1617 cells at 10 to 25 uM measured after 12 hrs by Western blot analysis. The assay is classed as cell-based. The following applies: dose 10-25 µM. An outline of the steps: as §2
Assay [11] shares this target. The experiment in a line: Inhibition of STAT3 phosphorylation at Y705 residue in human SB-590885-sensitive MEL1617 cells at 10 to 25 uM measured after 12 hrs by Western blot analysis. The class given is cell-based. Particulars: dose 10-25 µM. A digest of the protocol: as §2
For assay [12] the target is unchanged. As to the kind of experiment: Inhibition of STAT3 phosphorylation at S727 residue in human SB-590885-sensitive MEL1617 cells at 10 to 25 uM measured after 12 hrs by Western blot analysis. The assay is classed as cell-based. The following applies: dose 10-25 µM. A digest of the protocol: as §2
The target is the same in assay [13]. The experiment in a line: Inhibition of STAT3 in human SB-590885-sensitive MEL1617 cells assessed as reduction in PAX3 expression at 10 to 25 uM measured after 12 hrs by Western blot analysis. The class given is cell-based. The following applies: dose 10-25 µM. A digest of the protocol:
as §2

For assay [14] the target is unchanged. The experiment in a line: Inhibition of STAT3 in human SB-590885-resistant MEL1617 cells assessed as reduction in PAX3 expression at 10 to 25 uM measured after 12 hrs by Western blot analysis. Particulars: dose 10-25 µM. The assay is classed as cell-based. An outline of the steps:
as §2

The nature of assay [15]: Antiproliferative activity against human SB-590885-sensitive 451Lu cells assessed as reduction in cell viability measured after 48 hrs by MTS assay. The class given is functional. An outline of the steps: (§3)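 Melanoma lines were grown in RPMI-1640 with Glutamax at 37 °C and 5% CO2. The resistant 451 Lu-R and MEL 1617-R sublines were maintained with 1 µM PLX4720. Cells were incubated with vehicle or inhibitor over a dose range, and viability was read by MTS assay in triplicate.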
(In general: Tetrazolium dyes change colour on reduction, which living cells bring about.)

The nature of assay [16]: Antiproliferative activity against human SB-590885-resistant 451Lu cells assessed as reduction in cell viability measured after 48 hrs by MTS assay. The class given is functional. The following applies: 451lu. A digest of the protocol:
as §3

The nature of assay [17]: Antiproliferative activity against human SB-590885-sensitive MEL1617 cells assessed as reduction in cell viability measured after 48 hrs by MTS assay. The assay is classed as functional, cell-based. Particulars: MEL1617, 48 h. A digest of the protocol:
as §3

A short description of assay [18]: Antiproliferative activity against human SB-590885-resistant MEL1617 cells assessed as reduction in cell viability measured after 48 hrs by MTS assay. The assay is classed as functional, cell-based. Particulars: mel1617. A digest of the protocol: as §3

The source made the active and inactive calls. The rule behind the calls is not given here.

T1 sequence (P40763 whole entry): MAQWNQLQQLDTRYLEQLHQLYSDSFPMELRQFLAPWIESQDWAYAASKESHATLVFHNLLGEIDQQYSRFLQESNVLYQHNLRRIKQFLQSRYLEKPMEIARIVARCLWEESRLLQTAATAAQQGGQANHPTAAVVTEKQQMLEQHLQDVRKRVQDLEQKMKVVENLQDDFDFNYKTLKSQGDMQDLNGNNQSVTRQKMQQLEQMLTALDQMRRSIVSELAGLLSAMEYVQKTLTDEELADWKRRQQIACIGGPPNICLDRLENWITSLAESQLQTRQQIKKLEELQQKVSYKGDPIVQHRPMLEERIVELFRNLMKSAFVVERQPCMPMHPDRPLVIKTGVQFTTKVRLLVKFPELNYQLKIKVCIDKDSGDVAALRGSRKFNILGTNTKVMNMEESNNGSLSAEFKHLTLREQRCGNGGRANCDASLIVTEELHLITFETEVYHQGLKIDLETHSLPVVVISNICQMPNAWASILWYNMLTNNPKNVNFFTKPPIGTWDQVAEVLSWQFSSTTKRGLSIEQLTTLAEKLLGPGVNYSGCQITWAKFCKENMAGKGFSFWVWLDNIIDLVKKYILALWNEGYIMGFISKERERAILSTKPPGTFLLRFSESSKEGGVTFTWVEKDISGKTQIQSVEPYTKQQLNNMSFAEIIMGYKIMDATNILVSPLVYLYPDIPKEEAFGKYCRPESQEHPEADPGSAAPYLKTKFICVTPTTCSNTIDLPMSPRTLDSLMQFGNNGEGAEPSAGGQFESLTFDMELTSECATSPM

Regarding `COc1ccc(-c2cc(-c3nnc(SCC(=O)Nc4ccc(/C(C)=N\O)cc4)n3-c3ccccc3)c3cc(OC)ccc3n2)cc1`, the Drug metabolism in [1] stood at 15%; in assay [2], 30%. In addition, the inhibition result in assay [3], in assay [4], in [5], in assay [6], in [7] and in [8] was “inactive” each time. Further, the inhibition result in [9], in assay [10], in assay [11], in assay [12], in assay [13] and in assay [14] was “inactive” throughout.

In the case of `CCCS(=O)(=O)Nc1ccc(F)c(C(=O)c2c[nH]c3ncc(Cl)cc23)c1F` [PLX-4720], the IC50 (commonly the concentration that gives 50% inhibition) in assay [15] is 0.062 µM; in assay [16], “Not Active”; in [17], 0.084 µM; in [18] it was “Not Active”.

On to `COc1ccc2nc(-c3ccc(OC)c(OC)c3)cc(-c3nnc(SCC(=O)Nc4ccc(/C(C)=N\O)cc4)n3-c3ccccc3)c2c1`, for which the Drug metabolism came to 15% in assay [1] and 30% in assay [2]. The inhibition result in [3], in [4], in [5], in assay [6], in assay [7] and in assay [8] was “inactive” each time. Also, the inhibition result in assay [9], in assay [10], in assay [11], in assay [12], in assay [13] and in assay [14] was “inactive” throughout.
